Test results taken from ChEMBL document CHEMBL3085651, “Anti-cancer evaluation of carboxamides of furano-sesquiterpene carboxylic acids from the soft coral Sinularia kavarattiensis” (Bioorg Med Chem Lett, 2013).

Assays:
[1] = tested on: A549; assay: Cytotoxicity against human A549 cells assessed as cell viability after 48 hrs by MTT assay; type: functional, cell-based; details: A549, 48 h
How it was run: (§1)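 A549 and HeLa cells grown in DMEM with non-essential amino acids and 10% FBS at 37 °C, 5% CO2. Subconfluent cells were trypsinized, plated at 1 × 10^4 cells per well in 96-well plates, and exposed to a range of concentrations for 48 h. MTT was added for 1 h, and formazan was dissolved in DMSO and read by absorbance. IC50 is mean ± SD of three independent experiments.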

[2] = tested on: THP-1; assay: Cytotoxicity against human THP1 cells assessed as cell viability after 48 hrs by MTT assay; type: functional, cell-based; details: THP-1, 48 h
How it was run: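 THP-1 cells cultured in RPMI-1640 containing 2-mercaptoethanol and 10% FBS, humidified 5% CO2, 37 °C. They were seeded at 1 × 10^4 cells per well in 96-well plates and incubated with graded compound concentrations for 48 h. MTT was added for the final 1 h, and formazan was dissolved in DMSO for absorbance reading. IC50 is mean ± SD of three independent experiments.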

[3] = tested on: HeLa; assay: Cytotoxicity against human HeLa cells assessed as cell viability after 48 hrs by MTT assay; type: functional, cell-based; how it was run: as §1
[4] = target: T1, Phospholipase A2 (Apis mellifera, UniProt P00630); assay: Inhibition of bee venom phospholipase A2
T1 sequence (P00630 whole entry): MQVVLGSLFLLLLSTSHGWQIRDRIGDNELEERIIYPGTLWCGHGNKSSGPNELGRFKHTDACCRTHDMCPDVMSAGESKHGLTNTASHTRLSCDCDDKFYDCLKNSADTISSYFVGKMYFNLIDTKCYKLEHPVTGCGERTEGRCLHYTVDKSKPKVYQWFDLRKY

[5] = tested on: MCF7; assay: Cytotoxicity against human MCF7 cells assessed as cell viability after 48 hrs by MTT assay; type: functional, cell-based; details: MCF7, 48 h
How it was run: (§2)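 DU145 and MCF-7 cells grown in MEM with non-essential amino acids, 1 mM sodium pyruvate, […] bovine insulin and 10% FBS at 37 °C, 5% CO2. Cells were seeded at 1 × 10^4 per well in 96-well plates and treated at varied concentrations for 48 h. MTT reduction was measured over 1 h, with DMSO-solubilized formazan read by absorbance. IC50 is mean ± SD, n = 3 independent experiments.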

[6] = tested on: DU-145; assay: Cytotoxicity against human DU145 cells assessed as cell viability after 48 hrs by MTT assay; type: functional, cell-based; details: DU-145, 48 h; how it was run: as §2

C=C/C(C)=C\CC/C(C)=C/c1cc(C(=O)O)co1 gave an IC50 [1] of 89.3 µM, an IC50 [2] of 56.6 µM and an IC50 [3] of 81 µM. It also gave an IC50 [4] of 500 µM, an IC50 [5] of 61.9 µM and an IC50 [6] of 60.1 µM.
For C=C/C(C)=C/CC/C(C)=C/c1cc(C(=O)O)co1, the IC50 [1] was 89.7 µM, the IC50 [2] was 39.8 µM and the IC50 [3] was 80.4 µM. The IC50 [5] was 74.5 µM and the IC50 [6] was 38.9 µM.
C=C/C(C)=C\CC/C(C)=C/c1cc(C(=O)OC)co1 was tested, and the IC50 [1] was 89.6 µM, the IC50 [2] was 51.4 µM and the IC50 [3] was 59.4 µM. The IC50 [5] was 75.4 µM and the IC50 [6] was 59.3 µM.
With C=C/C(C)=C/CC/C(C)=C/c1cc(C(=O)OC)co1 the IC50 [1] was 28.6 µM, the IC50 [2] was 25.8 µM and the IC50 [3] was 35.5 µM. The IC50 [5] was 28.9 µM and the IC50 [6] was 25.1 µM.
In the case of C=C/C(C)=C\CC/C(C)=C/c1cc(C(=O)N2CCN(C)CC2)co1, the IC50 [1] is reported as 23.6 µM, the IC50 [2] is reported as 20.8 µM and the IC50 [3] is reported as 30.5 µM. It also gave an IC50 [5] of 27.9 µM and an IC50 [6] of 24.1 µM.
With C=C/C(C)=C\CC/C(C)=C/c1cc(C(=O)N2CCN(CC)CC2)co1 the IC50 [1] was 27.9 µM, the IC50 [2] was 26.5 µM and the IC50 [3] was 35.9 µM. For the same compound, the IC50 [5] was 30.3 µM and the IC50 [6] was 20.4 µM.
C=C/C(C)=C\CC/C(C)=C/c1cc(C(=O)N2CCN(c3ccccc3)CC2)co1 gave an IC50 [1] of 28.3 µM, an IC50 [2] of 28.6 µM and an IC50 [3] of 32.1 µM. The IC50 [5] was 39.8 µM and the IC50 [6] was 30.3 µM.
C=C/C(C)=C\CC/C(C)=C/c1cc(C(=O)N2CCN(Cc3ccccc3)CC2)co1 gave an IC50 [1] of 50.7 µM, an IC50 [2] of 50.9 µM and an IC50 [3] of 59.4 µM. It also gave an IC50 [5] of 53.7 µM and an IC50 [6] of 45.3 µM.
C=C/C(C)=C\CC/C(C)=C/c1cc(C(=O)N2CCN(Cc3ccc4c(c3)OCO4)CC2)co1 was tested, and the IC50 [1] was 45.5 µM, the IC50 [2] was 15.9 µM and the IC50 [3] was 44.2 µM. For the same compound, the IC50 [5] was 50.8 µM and the IC50 [6] was 17.9 µM.
In the case of C=C/C(C)=C\CC/C(C)=C/c1cc(C(=O)N2CCN(C(c3ccccc3)c3ccccc3)CC2)co1, the IC50 [1] is reported as 24.6 µM, the IC50 [2] is reported as 17.8 µM and the IC50 [3] is reported as 28.5 µM. It also gave an IC50 [5] of 26.7 µM and an IC50 [6] of 16.8 µM.
Compound C=C/C(C)=C\CC/C(C)=C/c1cc(C(=O)Nc2ccc(C)cc2)co1 has an IC50 [1] of 63.2 µM, an IC50 [2] of 60.4 µM and an IC50 [3] of 59.5 µM. For the same compound, the IC50 [5] was 65.3 µM and the IC50 [6] was 56.5 µM.
In the case of C=C/C(C)=C\CC/C(C)=C/c1cc(C(=O)NCCCNC(=O)c2coc(/C=C(\C)CC/C=C(/C)C=C)c2)co1, the IC50 [1] is reported as 69.7 µM, the IC50 [2] is reported as 59 µM and the IC50 [3] is reported as 73.4 µM. The IC50 [5] was 57.7 µM and the IC50 [6] was 41.3 µM.
